Experimental data as given in ChEMBL document CHEMBL3085739, “Design, synthesis, and biological evaluation of 2-oxo-3,4-dihydropyrimido[4,5-d]pyrimidinyl derivatives as new irreversible epidermal growth factor receptor inhibitors with improved pharmacokinetic properties” (J Med Chem, 2013).
In brackets after ≈: the same amount, converted by molar mass.

Columns and labels:
[1] = Thermodynamic aqueous solubility of the compound in PBS buffer at pH 6.8 after 24 hrs by HPLC analysis; format: physicochemical; conditions: for solubility thermodynamic at 24 h: PBS buffer, pH 6.8, read-out: Therm_solubility
In short: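 Compound was shaken in aqueous buffer at pH 6.8 for 24 h at ambient temperature; dissolved concentration was measured by HPLC.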

NCI-H1975 = assay: Antiproliferative activity against human NCI-H1975 cells expressing EGFR L858R/T790M double mutant after 72 hrs by MTS assay; format: functional, cell-based; conditions: NCI-H1975, 72 h
[2] = molecular target: Epidermal growth factor receptor (Homo sapiens, UniProt P00533, L858R/T790M); assay: Inhibition of EGFR L858R/T790M double mutant (unknown origin) after 1.5 hrs by FRET-based Z'-Lyte assay; format: protein assay
[3] = Clearance in Sprague-Dawley rat at 25 mg/kg, po by LC/MS analysis; format: ADME, organism-based; parameters: dose 25 mg/kg, route oral; conditions: in vivo
In short: (§1)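 Male Sprague-Dawley rats (180−220 g), n = 4 per route, single iv dose 5 mg/kg or oral gavage 25 mg/kg. Vehicle was 2% DMSO, 4% EtOH, 4% castor oil, 90% H2O. Orbital sinus blood was taken from 2 min to 72 h into heparinized tubes. Plasma levels were measured by LC/MS with propranolol internal standard and analysed by pharmacokinetic modelling.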

[4] = Oral bioavailability in Sprague-Dawley rat at 25 mg/kg by LC/MS analysis; format: ADME, organism-based; conditions: in vivo; in short: as §1
[5] = AUC (0 to infinity) in Sprague-Dawley rat at 25 mg/kg, po by LC/MS analysis; format: ADME, organism-based; parameters: dose 25 mg/kg, route oral, time infinity; conditions: plasma; in short: as §1
[6] = Cmax in Sprague-Dawley rat at 5 mg/kg, iv by LC/MS analysis; format: ADME, organism-based; parameters: dose 5 mg/kg, route intravenous; conditions: in vivo; in short: as §1
[7] = Clearance in Sprague-Dawley rat at 5 mg/kg, iv by LC/MS analysis; format: ADME, organism-based; parameters: dose 5 mg/kg, route intravenous; conditions: in vivo; in short: as §1
[8] = AUC (0 to infinity) in Sprague-Dawley rat at 5 mg/kg, iv by LC/MS analysis; format: ADME, organism-based; parameters: time infinity, dose 5 mg/kg, route intravenous; conditions: plasma; in short: as §1
[9] = Cmax in Sprague-Dawley rat at 25 mg/kg, po by LC/MS analysis; format: ADME, organism-based; parameters: dose 25 mg/kg, route oral; conditions: in vivo; in short: as §1

Sequence of Epidermal growth factor receptor (P00533 25-1210 T790M/L858R limits assumed): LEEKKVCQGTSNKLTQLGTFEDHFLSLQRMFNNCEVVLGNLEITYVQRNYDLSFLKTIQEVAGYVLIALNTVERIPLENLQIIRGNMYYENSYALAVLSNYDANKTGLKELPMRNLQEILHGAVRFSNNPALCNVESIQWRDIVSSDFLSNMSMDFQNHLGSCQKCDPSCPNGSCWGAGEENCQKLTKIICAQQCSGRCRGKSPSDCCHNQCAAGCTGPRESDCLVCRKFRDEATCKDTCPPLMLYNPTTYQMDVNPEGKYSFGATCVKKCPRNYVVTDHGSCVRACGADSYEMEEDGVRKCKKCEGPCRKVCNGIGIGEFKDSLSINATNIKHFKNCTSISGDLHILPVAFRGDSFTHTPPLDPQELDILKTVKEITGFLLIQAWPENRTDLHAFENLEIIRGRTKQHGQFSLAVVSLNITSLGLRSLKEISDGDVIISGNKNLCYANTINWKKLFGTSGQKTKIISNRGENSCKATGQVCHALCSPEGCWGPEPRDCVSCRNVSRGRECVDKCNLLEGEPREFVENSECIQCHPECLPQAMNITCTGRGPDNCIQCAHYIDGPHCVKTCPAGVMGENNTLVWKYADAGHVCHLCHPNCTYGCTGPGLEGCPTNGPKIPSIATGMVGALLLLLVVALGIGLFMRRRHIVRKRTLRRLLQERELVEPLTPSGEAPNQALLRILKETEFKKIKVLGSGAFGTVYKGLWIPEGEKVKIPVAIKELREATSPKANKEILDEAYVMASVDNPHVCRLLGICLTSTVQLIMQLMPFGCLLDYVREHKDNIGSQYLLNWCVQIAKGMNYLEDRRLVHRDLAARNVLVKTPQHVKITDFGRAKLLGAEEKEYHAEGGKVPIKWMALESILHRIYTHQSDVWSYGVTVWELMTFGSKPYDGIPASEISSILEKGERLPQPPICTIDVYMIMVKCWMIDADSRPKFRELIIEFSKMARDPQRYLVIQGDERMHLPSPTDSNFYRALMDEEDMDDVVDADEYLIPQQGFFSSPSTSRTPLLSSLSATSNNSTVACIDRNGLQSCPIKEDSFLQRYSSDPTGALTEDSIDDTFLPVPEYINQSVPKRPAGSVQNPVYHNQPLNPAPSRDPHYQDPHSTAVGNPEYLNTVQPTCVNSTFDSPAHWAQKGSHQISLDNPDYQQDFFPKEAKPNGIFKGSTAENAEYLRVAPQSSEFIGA

Row | solubility thermodynamic at 24 h [1] [µg/mL] | IC50 (NCI-H1975) [nM] | IC50 [2] [nM] | CL/F [3] [mL/min/kg] | bioavailability [4] [%] | AUC(0-inf) [5] [ng·h/mL] | Cmax [6] [ng/mL] | clearance [7] [mL/min/kg] | AUC(0-inf) [8] [ng·h/mL] | Cmax [9] [ng/mL] | Therm solubility ([1]; buffer, pH 6.8, 24 h) [µg/mL] | Structure (SMILES)
1 | 256 (≈ 450 µM) | 65 | 7.2 | 467 | 20 | 948 | 3410 | 91.7 | 949 | 420 | – | C=CC(=O)N1CC[C@H](N2C(=O)N(c3ccccc3)Cc3cnc(Nc4ccc(N5CCN(C)CC5)c(OC)c4)nc32)C1
2 | 1540 (≈ 2700 µM) | 111 | 15.2 | 200 | 44 | 2120 | 1790 | 86.7 | 962 | 613 | – | C=CC(=O)N1CC[C@H](N2C(=O)N(c3ccccc3)Cc3cnc(Nc4ccc(N5CCN(C)CC5)cc4OC)nc32)C1
3 | 691 (≈ 1240 µM) | – | – | 122 | 33 | 3480 | 3260 | 40 | 2120 | 964 | – | C=CC(=O)N1CC[C@H](N2C(=O)N(c3ccccc3)Cc3cnc(Nc4ccc(N5CCN(C)CC5)c(F)c4)nc32)C1
4 | 60.9 (≈ 100 µM) | 196 | 55.5 | – | – | – | – | – | – | – | – | C=CC(=O)N1CC[C@H](N2C(=O)N(c3ccccc3)Cc3cnc(Nc4ccc(N5CCN(C)CC5)c(C(F)(F)F)c4)nc32)C1
5 | 214 (≈ 374 µM) | 89 | 35.6 | – | – | – | – | – | – | – | – | C=CC(=O)N1CC[C@H](N2C(=O)N(c3ccccc3)Cc3cnc(Nc4ccc(N5CCN(C)CC5)c(Cl)c4)nc32)C1
6 | 310 (≈ 577 µM) | 311 | 16.2 | 335 | – | 1300 | – | – | – | 359 | – | C=CC(=O)N1CC[C@H](N2C(=O)N(c3ccccc3)Cc3cnc(Nc4ccc(C5CCN(C)CC5)cc4)nc32)C1
7 | 107 (≈ 184 µM) | 279 | 8.8 | 1040 | 24 | 418 | 784 | 240 | 359 | 102 | – | C=CC(=O)N1CC[C@H](N2C(=O)N(Cc3ccccc3)Cc3cnc(Nc4ccc(N5CCN(C)CC5)cc4OC)nc32)C1
8 | 142 (≈ 237 µM) | 437 | 40.3 | – | – | – | – | – | – | – | – | C=CC(=O)N1CCC[C@@H](N2C(=O)N(Cc3ccccc3)Cc3cnc(Nc4ccc(N5CCN(C)CC5)cc4OC)nc32)C1
9 | 4350 (≈ 7680 µM) | 448 | 41.3 | 382 | 40 | 1130 | 1410 | 153 | 561 | 232 | – | C=CC(=O)N1CC[C@H](N2C(=O)N(c3ccccc3)Cc3cnc(Nc4ccc(CCN5CCN(C)CC5)cc4)nc32)C1
10 | 714 (≈ 1330 µM) | 523 | 97.9 | 565 | 20 | 760 | 1820 | 113 | 746 | 291 | – | C=CC(=O)N1CC[C@H](N2C(=O)N(c3ccccc3)Cc3cnc(Nc4cccc(N5CCN(C)CC5)c4)nc32)C1
11 | 199 (≈ 341 µM) | 1550 | 107 | – | – | – | – | – | – | – | – | C=CC(=O)N1CC[C@@H](N2C(=O)N(Cc3ccccc3)Cc3cnc(Nc4ccc(N5CCN(C)CC5)cc4OC)nc32)C1
12 | 976 (≈ 1810 µM) | 249 | 29.1 | 203 | 54 | 2310 | 1520 | 96.7 | 857 | 783 | – | C=CC(=O)N1CC[C@H](N2C(=O)N(c3ccccc3)Cc3cnc(Nc4ccc(N5CCN(C)CC5)cc4)nc32)C1

The remaining lines, values behind:

Row | Structure (SMILES) | solubility thermodynamic at 24 h [1] [µg/mL] | IC50 (NCI-H1975) [nM] | IC50 [2] [nM] | CL/F [3] [mL/min/kg] | bioavailability [4] [%] | AUC(0-inf) [5] [ng·h/mL] | Cmax [6] [ng/mL] | clearance [7] [mL/min/kg] | AUC(0-inf) [8] [ng·h/mL] | Cmax [9] [ng/mL] | Therm solubility ([1]; buffer, pH 6.8, 24 h) [µg/mL]
13 | C=CC(=O)NCCN1C(=O)N(Cc2ccccc2)Cc2cnc(Nc3ccc(N4CCN(C)CC4)cc3OC)nc21 | 96.7 (≈ 174 µM) | > 10000 | > 1000 | – | – | – | – | – | – | – | –
14 | C=CC(=O)N1CC[C@H](N2C(=O)N(C(C)C)Cc3cnc(Nc4ccc(N5CCN(C)CC5)cc4OC)nc32)C1 | 2490 (≈ 4660 µM) | 3060 | 864 | – | – | – | – | – | – | – | –
15 | C=CC(=O)N1CCC[C@H](N2C(=O)N(Cc3ccccc3)Cc3cnc(Nc4ccc(N5CCN(C)CC5)cc4OC)nc32)C1 | 129 (≈ 216 µM) | 1560 | 204 | – | – | – | – | – | – | – | –
16 | C=CC(=O)N1CCC(N2C(=O)N(Cc3ccccc3)Cc3cnc(Nc4ccc(N5CCN(C)CC5)cc4OC)nc32)CC1 | 9.3 (≈ 15.6 µM) | 546 | 144 | – | – | – | – | – | – | – | –
17 | C=CC(=O)N1CC[C@H](N2C(=O)N(C)Cc3cnc(Nc4ccc(N5CCN(C)CC5)cc4OC)nc32)C1 | 1250 (≈ 2470 µM) | 1480 | 525 | – | – | – | – | – | – | – | –
18 | C=CC(=O)NC1CCC(N2C(=O)N(Cc3ccccc3)Cc3cnc(Nc4ccc(N5CCN(C)CC5)cc4OC)nc32)CC1 (centres undefined) | 18.8 (≈ 30.8 µM) | 2680 | 708 | – | – | – | – | – | – | – | –
19 | C=CC(=O)N1CC[C@H](N2C(=O)N(C3CCCC3)Cc3cnc(Nc4ccc(N5CCN(C)CC5)cc4OC)nc32)C1 | 250 (≈ 446 µM) | 679 | 58.7 | – | – | – | – | – | – | – | –
20 | C=CC(=O)Nc1cccc(N2C(=O)N(Cc3ccccc3)Cc3cnc(Nc4ccc(N5CCN(C)CC5)cc4OC)nc32)c1.CS(=O)(=O)O | – | – | – | – | – | – | 4370 | 53.3 | 1570 | – | 4
21 | C=CC(=O)N1CC[C@H](N2C(=O)N(c3ccccc3)Cc3cnc(Nc4ccccc4)nc32)C1 | 3.5 (≈ 7.95 µM) | 1680 | 235 | 95 | 44 | 4520 | 6540 | 41.7 | 2030 | 1670 | –
22 | C=CC(=O)N1CC[C@H](N2C(=O)N(C3CCCCC3)Cc3cnc(Nc4ccc(N5CCN(C)CC5)cc4OC)nc32)C1 | 763 (≈ 1330 µM) | 654 | 42.9 | – | – | – | – | – | – | – | –
